Test results from ChEMBL document CHEMBL1765066, “Role of metalation in the topoisomerase IIα inhibition and antiproliferation activity of a series of α-heterocyclic-N4-substituted thiosemicarbazones and their Cu(II) complexes” (J Med Chem, 2011).
The source made the active and inactive calls. No cut-off for these calls is given here.

Target: T1, DNA topoisomerase 2-alpha (Homo sapiens, UniProt P11388)
Assay: Inhibition of human topoisomerase 2 alpha-mediated relaxation of supercoiled pHOT DNA at 100 uM after 30 mins by agarose gel electrophoresis
Conditions: not given
Summary of the method: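 Single-concentration gel run at 100 μM drug, added from DMSO stock. Commercial human topo IIα (~2 units) with supercoiled pHOT DNA in reaction buffer (20 μL final), 37 °C for 30 min. The reaction was stopped with SDS plus proteinase K (37 °C, 15 min) and electrophoresed on 1% agarose (5 h, 5 V/cm). Gels were ethidium bromide pre- or post-stained and scored for supercoiled, relaxed and linear DNA.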

T1 sequence (P11388 whole entry): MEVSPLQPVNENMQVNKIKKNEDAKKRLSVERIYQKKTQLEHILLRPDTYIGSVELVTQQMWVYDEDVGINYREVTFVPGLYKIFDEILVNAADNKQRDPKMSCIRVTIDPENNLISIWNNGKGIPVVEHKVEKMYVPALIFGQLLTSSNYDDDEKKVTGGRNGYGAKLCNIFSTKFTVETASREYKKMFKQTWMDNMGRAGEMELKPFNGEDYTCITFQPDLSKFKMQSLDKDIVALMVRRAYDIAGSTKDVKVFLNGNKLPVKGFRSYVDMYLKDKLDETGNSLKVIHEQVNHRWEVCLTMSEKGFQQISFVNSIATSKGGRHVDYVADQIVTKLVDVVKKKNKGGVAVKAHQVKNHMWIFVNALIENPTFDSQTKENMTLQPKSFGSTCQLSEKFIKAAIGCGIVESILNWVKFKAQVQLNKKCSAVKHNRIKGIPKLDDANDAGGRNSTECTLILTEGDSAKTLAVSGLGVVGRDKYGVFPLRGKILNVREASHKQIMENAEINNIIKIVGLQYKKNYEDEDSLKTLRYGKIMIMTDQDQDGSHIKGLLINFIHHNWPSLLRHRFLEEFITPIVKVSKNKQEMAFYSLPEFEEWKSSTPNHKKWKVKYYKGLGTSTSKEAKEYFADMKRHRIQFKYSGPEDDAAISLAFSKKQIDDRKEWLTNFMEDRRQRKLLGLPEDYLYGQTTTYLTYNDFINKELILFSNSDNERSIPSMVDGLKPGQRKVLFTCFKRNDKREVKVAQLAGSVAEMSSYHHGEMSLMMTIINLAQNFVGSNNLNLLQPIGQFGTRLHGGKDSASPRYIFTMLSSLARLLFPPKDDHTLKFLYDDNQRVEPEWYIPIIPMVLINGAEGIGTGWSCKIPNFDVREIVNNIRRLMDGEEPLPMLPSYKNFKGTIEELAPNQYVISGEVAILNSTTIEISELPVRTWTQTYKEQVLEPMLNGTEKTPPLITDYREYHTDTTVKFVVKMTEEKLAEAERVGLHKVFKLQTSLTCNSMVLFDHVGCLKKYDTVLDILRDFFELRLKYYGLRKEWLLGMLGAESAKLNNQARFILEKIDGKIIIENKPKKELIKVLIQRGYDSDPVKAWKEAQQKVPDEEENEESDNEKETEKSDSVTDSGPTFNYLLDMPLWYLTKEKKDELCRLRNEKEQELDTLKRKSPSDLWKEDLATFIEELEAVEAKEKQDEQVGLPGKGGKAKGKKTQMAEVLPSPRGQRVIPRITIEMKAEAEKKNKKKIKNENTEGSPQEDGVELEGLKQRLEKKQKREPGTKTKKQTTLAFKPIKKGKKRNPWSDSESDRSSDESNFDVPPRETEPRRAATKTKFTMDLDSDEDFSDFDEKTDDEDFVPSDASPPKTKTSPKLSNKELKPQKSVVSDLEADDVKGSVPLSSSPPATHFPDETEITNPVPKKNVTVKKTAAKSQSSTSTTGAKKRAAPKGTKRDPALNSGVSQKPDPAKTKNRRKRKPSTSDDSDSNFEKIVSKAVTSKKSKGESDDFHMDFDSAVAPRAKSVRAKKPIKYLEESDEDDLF

Row | SMILES | inhibition
1 | C=CCNC(=S)N/N=C(\C)c1ccccn1 | inactive
2 | S=C(NCc1ccccc1)N/N=C/c1ccccn1 | inactive
3 | N/C(S)=N/N=C/c1ccccn1 | inactive
4 | CCNC(=S)N/N=C(\C)c1ccccn1 | Active
5 | S=C(N/N=C/c1ccccn1)N1CCCC1 | inactive
6 | C/N=C(\S)N/N=C(\C)c1cnccn1 | inactive

The next lines start with the values.

Row | inhibition | SMILES
7 | Active | CCNC(=S)N/N=C/c1ccccn1
8 | inactive | CC(C)NC(=S)N/N=C/c1ccccn1
9 | Active | CNC(=S)N/N=C(\C)c1ccccn1
10 | Active | CNC(=S)N/N=C/c1ccccn1
11 | inactive | C=CCNC(=S)N/N=C/c1ccccn1

Target: T1, DNA topoisomerase 2-alpha
Assay: Inhibition of human topoisomerase 2 alpha-mediated relaxation of supercoiled pHOT DNA after 30 mins by agarose gel electrophoresis
Conditions: not given

Row | SMILES | IC50 [µM]
12 | C=CCNC(=S)N/N=C(\C)c1ccccn1 | > 100
13 | S=C(NCc1ccccc1)N/N=C/c1ccccn1 | > 100
14 | N/C(S)=N/N=C/c1ccccn1 | > 100
15 | CCNC(=S)N/N=C(\C)c1ccccn1 | 79
16 | S=C(N/N=C/c1ccccn1)N1CCCC1 | > 100
17 | C/N=C(\S)N/N=C(\C)c1cnccn1 | > 100

Results, then the molecule that gave them:

Row | IC50 [µM] | SMILES
18 | 94 | CCNC(=S)N/N=C/c1ccccn1
19 | > 100 | CC(C)NC(=S)N/N=C/c1ccccn1
20 | 92 | CNC(=S)N/N=C(\C)c1ccccn1
21 | 76 | CNC(=S)N/N=C/c1ccccn1
22 | > 100 | C=CCNC(=S)N/N=C/c1ccccn1

Tested on: SK-BR-3
Assay: Growth inhibition against human SK-BR-3 cells after 24 hrs by MTT assay
Format: functional
Conditions: SK-BR-3, 24 h
Summary of the method: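 SK-BR-3 cells in DMEM:F-12 (1:1) with 10% fetal calf serum, L-glutamine, nonessential amino acids and penicillin/streptomycin were seeded at 20 000 cells/well overnight. Drug was added in fresh medium (500 μM to 10 nM) for 24 h at 37 °C/5% CO2. MTT was added for 3 h, detergent solubilization ran overnight at room temperature, then absorbance was read. Values were normalized to untreated wells; GI50 from a sigmoidal fit; triplicate.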

Row | SMILES | GI50 [µM]
23 | C=CCNC(=S)N/N=C(\C)c1ccccn1 | 6.1
24 | S=C(NCc1ccccc1)N/N=C/c1ccccn1 | 4.6
25 | N/C(S)=N/N=C/c1ccccn1 | 7.4
26 | CCNC(=S)N/N=C(\C)c1ccccn1 | 5.9
27 | S=C(N/N=C/c1ccccn1)N1CCCC1 | 4.3
28 | C/N=C(\S)N/N=C(\C)c1cnccn1 | 7.9

Now from value to molecule:

Row | GI50 [µM] | SMILES
29 | 6.3 | CCNC(=S)N/N=C/c1ccccn1
30 | 7.7 | CC(C)NC(=S)N/N=C/c1ccccn1
31 | 5.5 | CNC(=S)N/N=C(\C)c1ccccn1
32 | 7.1 | CNC(=S)N/N=C/c1ccccn1
33 | 8.1 | C=CCNC(=S)N/N=C/c1ccccn1
